Ki, solubility and inhibition data for twelve compounds are collected here from ChEMBL document CHEMBL1124811, “Cyclic hexapeptide oxytocin antagonists. Potency-, selectivity-, and solubility-enhancing modifications” (J Med Chem, 1990).

Broadly, the Ki is the dissociation constant of the complex between target and ligand, obtained from inhibition or displacement. As a reminder, the inhibition is the percentage by which the read-out fell short of the control.

The structures appear in SMILES notation. Values after ≈ are worked out from the molar mass of the structure shown. Non-standard residues stand in square brackets, D forms with d. Residues, ends and D or L forms follow the SMILES beside them. Piz(1,6-dehydro) = O=C(O)[C@@H]1CCC=NN1; dPiz(1,6-dehydro) = O=C(O)[C@H]1CCC=NN1; dNMeF = CN[C@H](Cc1ccccc1)C(=O)O; Pip = O=C(O)[C@@H]1CCCCN1; dPip = O=C(O)[C@H]1CCCCN1; Orn = NCCC[C@H](N)C(=O)O

One data set addresses T1, Oxytocin receptor (Rattus norvegicus, UniProt P70536).
T1 sequence (P70536 whole entry): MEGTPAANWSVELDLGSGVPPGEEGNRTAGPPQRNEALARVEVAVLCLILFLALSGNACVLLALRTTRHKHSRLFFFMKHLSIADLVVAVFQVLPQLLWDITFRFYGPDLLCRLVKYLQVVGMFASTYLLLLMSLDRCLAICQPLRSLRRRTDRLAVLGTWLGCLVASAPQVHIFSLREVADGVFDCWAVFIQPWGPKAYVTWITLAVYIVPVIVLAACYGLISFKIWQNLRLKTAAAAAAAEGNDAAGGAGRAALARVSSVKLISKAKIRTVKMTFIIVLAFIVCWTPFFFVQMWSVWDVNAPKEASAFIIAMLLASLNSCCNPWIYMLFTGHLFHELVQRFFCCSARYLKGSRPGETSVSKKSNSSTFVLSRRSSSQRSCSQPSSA
The data set can be described thus: Inhibition of [3H]- oxytocin binding to rat uterine Oxytocin receptor. Summed up:
(§1)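 Radioligand competition binding. Ki derived from IC50 values from competition curves; reported as group means ± SEM of three or more replicate determinations unless noted otherwise.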

In another data set the target is Vasopressin V2 receptor (Rattus norvegicus, UniProt Q00788). Description: Inhibition of [3H]arginine vasopressin binding to rat kidney medulla Vasopressin V2 receptor. The procedure, abridged: as §1
Chain of Vasopressin V2 receptor (Q00788 whole entry): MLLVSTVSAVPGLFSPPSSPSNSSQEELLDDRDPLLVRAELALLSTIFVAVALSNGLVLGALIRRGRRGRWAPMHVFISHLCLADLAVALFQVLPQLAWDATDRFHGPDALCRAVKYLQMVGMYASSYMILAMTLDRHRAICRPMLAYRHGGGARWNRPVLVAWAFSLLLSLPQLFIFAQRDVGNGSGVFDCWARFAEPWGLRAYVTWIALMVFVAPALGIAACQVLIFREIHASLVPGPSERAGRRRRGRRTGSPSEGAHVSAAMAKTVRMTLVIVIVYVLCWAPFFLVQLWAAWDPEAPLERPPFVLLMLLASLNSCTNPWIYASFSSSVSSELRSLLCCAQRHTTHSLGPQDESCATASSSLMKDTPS
A further data set deals with Vasopressin V1 receptor (Rattus norvegicus, UniProt P48974+P30560). The data set can be described thus: Inhibition of [3H]arginine vasopressin binding to rat liver Vasopressin V1 receptor. Summed up:
as §1

Data set [1] in a line: Solubility at 25 degree C and pH of 7.0. The class given is physicochemical. To be noted: pH 7; read-out: S.
Data set [2] is described as follows: Solubility at 25 degree C and pH of 10.8. The class given is physicochemical. To be noted: pH 10.8; read-out: S.
Data set [3] is described as follows: Solubility at 25 degree C and pH of 5.0. The format is physicochemical. To be noted: pH 5; read-out: S.
Data set [4] deals with T2, Oxytocin receptor (Rattus norvegicus) (UniProt P70536).
T2 sequence (whole entry): T1 sequence (P70536 whole entry)
Description: Inhibition of binding of [3H]- oxytocin to rat uterine Oxytocin receptor. To be noted: concentration not given here. Summed up:
as §1

Data set [5] concerns the target Vasopressin V1 receptor (Rattus norvegicus) (UniProt P48974+P30560). The data set can be described thus: Inhibition of binding of [3H]-arginine vasopressin to rat liver Vasopressin V1 receptor at a concentration of 10000 nM.
The target in data set [6] is Vasopressin V2 receptor (Rattus norvegicus) (UniProt Q00788). The data set can be described thus: Inhibition of binding of [3H]-arginine vasopressin to rat kidney medulla Vasopressin V2 receptor at a concentration of 10000 nM.
Chain of Vasopressin V2 receptor (Rattus norvegicus) (Q00788 whole entry): as above
Data set [7] is described as follows: Solubility at 25 degree C and pH of 7.4. The format is physicochemical. To be noted: pH 7.4; read-out: S.

Chain of Vasopressin V1 receptor (Rattus norvegicus) (P30560 whole entry, looked up): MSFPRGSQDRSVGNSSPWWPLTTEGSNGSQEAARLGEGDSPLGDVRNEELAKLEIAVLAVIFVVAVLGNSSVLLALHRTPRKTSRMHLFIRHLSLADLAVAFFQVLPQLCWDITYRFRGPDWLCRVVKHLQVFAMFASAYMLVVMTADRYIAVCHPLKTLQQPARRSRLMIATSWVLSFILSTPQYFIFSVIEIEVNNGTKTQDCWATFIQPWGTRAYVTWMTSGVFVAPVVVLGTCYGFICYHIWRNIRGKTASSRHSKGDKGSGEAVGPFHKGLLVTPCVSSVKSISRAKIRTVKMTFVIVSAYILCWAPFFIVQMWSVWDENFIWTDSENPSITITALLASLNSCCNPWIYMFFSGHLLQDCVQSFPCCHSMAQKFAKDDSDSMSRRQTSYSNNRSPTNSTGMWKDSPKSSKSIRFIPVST
Chain of Vasopressin V1 receptor (Rattus norvegicus) (P48974 whole entry, looked up): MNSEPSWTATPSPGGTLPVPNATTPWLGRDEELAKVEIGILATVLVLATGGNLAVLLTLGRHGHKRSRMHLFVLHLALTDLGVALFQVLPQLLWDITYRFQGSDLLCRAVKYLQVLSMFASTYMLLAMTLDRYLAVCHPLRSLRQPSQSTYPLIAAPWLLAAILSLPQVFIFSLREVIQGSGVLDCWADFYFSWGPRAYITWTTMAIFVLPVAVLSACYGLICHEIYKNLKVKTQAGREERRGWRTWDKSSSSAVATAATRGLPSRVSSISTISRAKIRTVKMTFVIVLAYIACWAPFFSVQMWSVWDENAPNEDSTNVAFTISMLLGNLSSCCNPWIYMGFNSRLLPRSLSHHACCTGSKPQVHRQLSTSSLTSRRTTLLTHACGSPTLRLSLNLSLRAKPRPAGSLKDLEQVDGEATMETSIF

Consider `CC[C@H](C)[C@@H]1NC(=O)[C@@H](Cc2ccc3ccccc3c2)NC(=O)[C@@H]2CCCN2C(=O)[C@@H](Cc2c[nH]cn2)NC(=O)[C@@H]2CCCCN2C(=O)[C@H]2CCCCN2C1=O`, for which the Ki was found to be 1.6 nM at Oxytocin receptor, 320 nM at Vasopressin V2 receptor and 760 nM at Vasopressin V1 receptor.
For `CC[C@H](C)[C@@H]1NC(=O)[C@@H](Cc2ccccc2)NC(=O)[C@@H]2CCCN2C(=O)[C@@H](Cc2ccccc2)N(C)C(=O)[C@@H]2CCC=NN2C(=O)[C@H]2CCC=NN2C1=O` (cyclo(I[dPiz(1,6-dehydro)][Piz(1,6-dehydro)][dNMeF]P[dF])), the solubility in data set [1] is 68 µg/mL (≈ 92 µM). On Oxytocin receptor, this compound had a Ki of 7.3 nM.
Consider `CCOc1ccc(C[C@H]2NC(=O)[C@@H]3CCCN3C(=O)[C@@H](Cc3ccccc3)N(C)C(=O)[C@@H]3CCCCN3C(=O)[C@H]3CCCCN3C(=O)[C@H]([C@@H](C)CC)NC2=O)cc1` (cyclo(I[dPip][Pip][dNMeF]P[dY](Et))), for which the Ki on Oxytocin receptor is 49 nM; at Vasopressin V2 receptor, 250 nM; on Vasopressin V1 receptor, 20000 nM.
In the same order, the values of `CC[C@H](C)[C@@H]1NC(=O)[C@@H](Cc2c[nH]c3ccccc23)NC(=O)[C@@H]2CCCN2C(=O)[C@@H](Cc2ccccc2)N(C)C(=O)[C@H](CCCN)NC(=O)[C@H]2CCCCN2C1=O` (cyclo(I[dPip][Orn][dNMeF]P[dW])) are 49 nM, 500 nM and 1000 nM.
Regarding `CC[C@H](C)[C@@H]1NC(=O)[C@@H](Cc2ccccc2)NC(=O)[C@@H]2CCCN2C(=O)[C@@H](Cc2ccccc2)NC(=O)[C@@H]2CCCCN2C(=O)[C@H]2CCCCN2C1=O` (cyclo(I[dPip][Pip][dF]P[dF])), the values for the Ki on Oxytocin receptor, on Vasopressin V2 receptor and at Vasopressin V1 receptor were 140 nM, 4500 nM and 1600 nM, respectively.
In the same order, the values of `C[C@@H]1NC(=O)[C@@H](Cc2ccccc2)NC(=O)[C@@H]2CCCN2C(=O)[C@@H](Cc2ccccc2)N(C)C(=O)[C@@H]2CCCCN2C(=O)[C@H]2CCCCN2C1=O` (cyclo(A[dPip][Pip][dNMeF]P[dF])) are 12000 nM, above 30000 nM and above 30000 nM.
In the same order, the values of `CC[C@H](C)[C@@H]1NC(=O)[C@@H](Cc2c[nH]c3ccccc23)NC(=O)[C@@H]2CCCN2C(=O)[C@@H](Cc2ccccc2)N(C)C(=O)[C@@H]2CCCCN2C(=O)[C@H]2CCCCN2C1=O` (cyclo(I[dPip][Pip][dNMeF]P[dW])) are 8.1 nM, 260 nM and 3500 nM.
Turning to `CC[C@H](C)[C@@H]1NC(=O)[C@@H](Cc2c[nH]c3ccccc23)NC(=O)[C@@H]2CCCN2C(=O)[C@@H](Cc2c[nH]cn2)NC(=O)[C@@H]2CCCCN2C(=O)[C@H]2CCCCN2C1=O` (cyclo(I[dPip][Pip][dH]P[dW])), the solubility in data set [2] worked out at 110 µg/mL (≈ 146 µM); in data set [3], 2000 µg/mL (≈ 2650 µM). Further, the values for the Ki at Vasopressin V2 receptor and on Vasopressin V1 receptor were 1800 nM and 2200 nM, respectively.
Consider `CC[C@H](C)[C@@H]1NC(=O)[C@@H](Cc2ccccc2)NC(=O)[C@@H]2CCCN2C(=O)[C@@H](C)N(C)C(=O)[C@@H]2CCCCN2C(=O)[C@H]2CCCCN2C1=O`, for which the results for the Ki on Oxytocin receptor, on Vasopressin V2 receptor and at Vasopressin V1 receptor were 490 nM, above 10000 nM and above 10000 nM, respectively.
For the compound `CC[C@H](C)[C@@H]1NC(=O)[C@@H](C)NC(=O)[C@@H]2CCCN2C(=O)[C@@H](Cc2ccccc2)NC(=O)[C@@H]2CCCCN2C(=O)[C@H]2CCCCN2C1=O` (cyclo(I[dPip][Pip][dF]P[dA])), the inhibition is 0% in data set [4], 0% in data set [5] and 4% in data set [6].
With `CC[C@H](C)[C@@H]1NC(=O)[C@@H](Cc2ccccc2)NC(=O)[C@@H]2CCCN2C(=O)[C@@H](Cc2ccccc2)N(C)C(=O)[C@@H]2CCCCN2C(=O)[C@H]2CCCCN2C1=O`, the solubility in data set [7] amounted to 2 µg/mL (≈ 2.7 µM). Also, the Ki turned out to be 83 nM at Oxytocin receptor, 1600 nM at Vasopressin V2 receptor and 890 nM at Vasopressin V1 receptor.
As for `CC[C@H](C)[C@@H]1NC(=O)[C@@H](Cc2ccccc2)NC(=O)[C@@H]2CCCN2C(=O)[C@@H](Cc2ccccc2)N(C)C(=O)[C@@H]2CCCN2C(=O)[C@H]2CCCN2C1=O` (cyclo([dNMeF]P[dF]I[dP]P)), the Ki worked out at 1400 nM at Oxytocin receptor, 33000 nM at Vasopressin V2 receptor and 9300 nM on Vasopressin V1 receptor.
